Screening data from PubChem.
ALR inh: inhibitors of human sulfhydryl oxidase ALR. purified ALR, DTT oxidation, H2O2 HRP-luminol luminescence. inhibition, % (test concentration not listed). 290,000 tested, 3.8% active;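 active means mean replicate inhibition above about 79%, with every replicate also reaching it, limit read from the data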
Target sequence (P55789 whole entry, looked up): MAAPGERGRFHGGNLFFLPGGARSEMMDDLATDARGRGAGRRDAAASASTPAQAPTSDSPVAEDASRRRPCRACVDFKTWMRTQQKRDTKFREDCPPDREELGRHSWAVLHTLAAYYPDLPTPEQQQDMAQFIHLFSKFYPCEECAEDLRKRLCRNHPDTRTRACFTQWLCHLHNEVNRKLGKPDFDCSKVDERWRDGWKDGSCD
M18AAP inhibitor: PfM18AAP enzyme inhibition | recombinant PfM18AAP, H-Glu-NHMec fluorogenic cleavage | inhibition, % at 7.35 µM | 290,000 tested, 1.2% active | AID 1822;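 active means inhibition above the campaign mean inhibition over all tested compounds plus 3 SD, cut at about 28% in these data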
HDAC3 inhib: inhibitors of human histone deacetylase 3. inhibition, % at 8.3 µM. AID 2718. recombinant HDAC3, fluorogenic peptide/trypsin coupled, fluorescence. 320,000 tested, 0.15% active; in the data active means inhibition above about 26%, passing the limit was not always enough
Rtt109 Vps75: blocks Candida albicans Rtt109/Vps75 acetyltransferase activity. Q5AAJ8. purified Rtt109/Vps75, ThioGlo CoA-SH fluorescence, 4 h. inhibition, % at 34.9 µM. 330,000 tested, 0.16% active. AID 540336;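 active means inhibition of at least 50% in every replicate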
Target sequence (Q5AAJ8 whole entry, looked up): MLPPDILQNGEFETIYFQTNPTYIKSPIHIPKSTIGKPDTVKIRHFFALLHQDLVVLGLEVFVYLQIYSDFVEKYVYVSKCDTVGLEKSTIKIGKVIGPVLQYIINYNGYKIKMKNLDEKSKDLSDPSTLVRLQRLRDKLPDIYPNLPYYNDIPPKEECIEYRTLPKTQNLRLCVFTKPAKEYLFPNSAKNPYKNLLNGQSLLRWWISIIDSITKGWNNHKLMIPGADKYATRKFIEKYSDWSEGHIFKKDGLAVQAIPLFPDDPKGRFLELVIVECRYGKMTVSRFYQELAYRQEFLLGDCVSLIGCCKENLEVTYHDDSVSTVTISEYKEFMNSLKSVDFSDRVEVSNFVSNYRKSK
UCH37 DUB inh: blocks the human deubiquitinase UCH37 | purified proteasome/UCH37, Ub-AMC cleavage fluorescence | inhibition, % (no concentration beside the values) | 330,000 tested, 0.33% active | AID 588478;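 active means mean inhibition over replicate wells above about 20%, limit read from the data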
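Schedule: 30 min plus 25 min, room temperature / Material: human UCH37 within purified proteasomes / Technique: AMC fluorescence intensity at 355/460 nm / Buffer or medium: pH 7.4 Tris-HCl (50 mM) with ovalbumin, ATP-MgCl2, DTT / Controls: wells without proteasome as full block, compound-free enzyme plus substrate as uninhibited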
FAS-TE inh: inhibitors of human fatty acid synthase thioesterase domain; P49327; recombinant FAS-TE, OMFH fluorogenic substrate, fluorescence endpoint; inhibition, % at 15 µM; 360,000 tested, 0.67% active;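 active means compounds whose normalised, plate-corrected inhibition of enzyme fluorescence in the single-dose primary screen is 50% or more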
Each line names hits and unclear results; the compound was inactive in the other large screens. Compounds with a hit are over-represented: about 4.6% of the library has one in this group of screens.

O=C(O)CC/C(=C\c1ccc(N2CCCC2)c([N+](=O)[O-])c1)c1nc2ccccc2s1	none
CCOCc1nnc(NC(=O)c2cc(C(=O)OC)cc([N+](=O)[O-])c2)s1	none
CC1=C(C=NNc2ccc([N+](=O)[O-])cc2[N+](=O)[O-])C(C)(C)CCC1	none (no result: ALR inh, M18AAP inhibitor, HDAC3 inhib, Rtt109 Vps75, FAS-TE inh)
CC(C)C(C)NC(=O)CSc1nc2scc(-c3ccco3)c2c(=O)n1-c1ccccc1 (centres undefined)	ALR inh 96
O=[N+]([O-])c1ccc(C2CCCCC2=NOCc2ccccc2F)c([N+](=O)[O-])c1 (centres undefined)	none (no result: ALR inh, M18AAP inhibitor, HDAC3 inhib, Rtt109 Vps75, FAS-TE inh)
Cc1nc([N+](=O)[O-])c(Sc2nc3ccccc3[nH]2)n1Cc1ccccc1	none
O=C(/C=C/c1ccc(Br)cc1)c1ccc(NC(=O)c2ccco2)cc1	none
O=[N+]([O-])c1ccc(Nc2ccc(N3CCOCC3)cc2)c([N+](=O)[O-])c1	ALR inh 99
CCCOc1ccccc1/C=C(\C#N)C(=O)Nc1cccc(C)n1	none
COc1ccccc1/C=C/C=Nn1c(-c2ccccc2)n[nH]c1=S	none (no result: ALR inh, M18AAP inhibitor, HDAC3 inhib, Rtt109 Vps75, FAS-TE inh)
COc1ccc(CC(=O)NCC(=O)NN=Cc2ccco2)cc1	none (no result: ALR inh, M18AAP inhibitor, HDAC3 inhib, Rtt109 Vps75, FAS-TE inh)
O=C(COc1ccc(C=NNS(=O)(=O)c2ccccc2)cc1)Nc1cccc(Cl)c1	none (no result: ALR inh, M18AAP inhibitor, HDAC3 inhib, Rtt109 Vps75, FAS-TE inh)
CC(=NNC(=O)c1csc2ccccc12)c1ccc(O)cc1	none (no result: ALR inh, M18AAP inhibitor, HDAC3 inhib, Rtt109 Vps75, FAS-TE inh)
CCOc1ccc(S(=O)(=O)NN=C(C)Cc2ccc(OC)cc2)cc1	none (no result: ALR inh, M18AAP inhibitor, HDAC3 inhib, Rtt109 Vps75, FAS-TE inh)
CC(C)C[C@H](NC(=O)c1nc[nH]c1C(=O)NCc1ccccc1)C(=O)OC(C)(C)C	HDAC3 inhib 39.8
O=C(CCc1ccc(S(=O)(=O)N2CCOCC2)cc1)N/N=C/c1ccc(O)c(O)c1O	ALR inh 99.0, HDAC3 inhib inconclusive, Rtt109 Vps75 inconclusive (no result: UCH37 DUB inh)
CCCNC(=O)N1C2=NC(C(=O)OC)=C(C(=O)OC)[C@@H]3N(Cc4ccccc4)c4ccccc4[C@]23C[C@H]1CO	FAS-TE inh 80 (no result: M18AAP inhibitor)
Cc1ccc2c(CC(=O)N3CCN(S(=O)(=O)c4ccccc4)CC3)coc2c1	none (no result: ALR inh, M18AAP inhibitor, HDAC3 inhib)
NC(=O)c1oc2ccccc2c1NC(=O)C1CCCCC1	ALR inh 96
O=C(CCc1nc2ccccc2[nH]1)Nc1ccccc1	none (no result: ALR inh, HDAC3 inhib)
Cc1cccc2cc(CN(Cc3ccccc3)C(=O)N3CCOCC3)c3nnnn3c12	none (no result: ALR inh, HDAC3 inhib, Rtt109 Vps75, UCH37 DUB inh, FAS-TE inh)
COc1ccc(/C=N/Nc2ccccn2)cc1OC	ALR inh 98.7 (no result: UCH37 DUB inh)
Cc1ccc(NC(=O)C2CCCN2C(=O)OCc2ccccc2)c(C)c1 (centres undefined)	none
CC(=NN(Cc1ccccc1)c1ccccc1)c1cccnc1	none (no result: ALR inh, M18AAP inhibitor, HDAC3 inhib, Rtt109 Vps75, FAS-TE inh)
CCN1/C(=C/c2ccc3cc(C)ccc3[n+]2CC)Sc2cc(C)ccc21	Rtt109 Vps75 82.0 (no result: ALR inh, HDAC3 inhib)
COc1ccccc1CNC(=O)CSC1=NCCS1	ALR inh 98.8
Fc1ccc(C=NNc2nc(-c3cccnc3)nc3ccccc23)cc1	none (no result: ALR inh, M18AAP inhibitor, HDAC3 inhib, Rtt109 Vps75, FAS-TE inh)
Cn1cccc1/C=C1\SC(=S)N(Nc2ccccc2)C1=O	none
O=C(NN=Cc1ccco1)c1cc(-c2cccc(Br)c2)nc2ccccc12	none (no result: ALR inh, M18AAP inhibitor, HDAC3 inhib, Rtt109 Vps75, FAS-TE inh)
O=C(NCc1n[nH]c(=S)n1-c1ccc(Cl)c(Cl)c1)c1ccc(S(=O)(=O)N2CCCCC2)cc1	ALR inh 89.2
Cn1c(NCc2cccc(Br)c2)nc2ccccc21	ALR inh 93
Cc1ccc(-c2ccccc2NC(=O)CS(=O)CC(=O)Nc2ccc(C)c(Cl)c2)o1 (centres undefined)	ALR inh 99 (no result: UCH37 DUB inh)
Cc1oc(-c2ccccc2)nc1CS(=O)CC(=O)NC1CCCC1 (centres undefined)	ALR inh 98.9
COc1ccc(C(=O)CCN2CCN(c3ccccc3OC)CC2)cc1	Rtt109 Vps75 inconclusive
COc1ccc(C(=O)c2ccc(N(C)C)cc2)c(OC)c1	ALR inh 96
Cc1c(/C=C2\NC(=O)NC2=O)c2ccccc2n1C	ALR inh 98
CCOC(=O)COn1c(=O)c(=O)n(O)c2ccccc21	ALR inh 100
CCN1CCCc2cc(CN(CCN3CCOCC3)C(=S)Nc3ccc(OC)cc3)ccc21	ALR inh 99
COc1cccc(-c2nc3n(n2)C(c2ccc4c(c2)OCO4)C(C(N)=O)=C(C)N3)c1 (centres undefined)	HDAC3 inhib 55.9
O=C1c2c([N+](=O)[O-])cc([N+](=O)[O-])cc2S(=O)N1Cc1ccccc1 (centres undefined)	M18AAP inhibitor 52.3 (no result: Rtt109 Vps75)
CCc1ccc(C=NNC(=O)c2nnn(-c3nonc3N)c2CN2CCOCC2)cc1	none (no result: ALR inh, M18AAP inhibitor, HDAC3 inhib, Rtt109 Vps75, FAS-TE inh)
Cn1c(=O)c2c([nH]c(=S)n2Cc2ccc(Cl)cc2)n(C)c1=O	M18AAP inhibitor 29.8
Cc1cccc(Sc2c([N+](=O)[O-])ncn2C)c1	ALR inh 98
